Measured values as given in ChEMBL document CHEMBL3425409, “General role of the amino and methylsulfamoyl groups in selective cyclooxygenase(COX)-1 inhibition by 1,4-diaryl-1,2,3-triazoles and validation of a predictive pharmacometric PLS model” (Eur J Med Chem, 2015).
The source made the active and inactive calls. The calls are words filed in the database; no cut-off is given here.

Experiments:
[1] = target: T1, Prostaglandin G/H synthase 1 (Ovis aries) (UniProt P05979); assay: Inhibition of ovine COX-1 assessed as inhibition of PGH2 production using arachidonic acid as substrate at 50 uM by TMPD oxidation based colorimetric assay
T1 sequence (whole entry): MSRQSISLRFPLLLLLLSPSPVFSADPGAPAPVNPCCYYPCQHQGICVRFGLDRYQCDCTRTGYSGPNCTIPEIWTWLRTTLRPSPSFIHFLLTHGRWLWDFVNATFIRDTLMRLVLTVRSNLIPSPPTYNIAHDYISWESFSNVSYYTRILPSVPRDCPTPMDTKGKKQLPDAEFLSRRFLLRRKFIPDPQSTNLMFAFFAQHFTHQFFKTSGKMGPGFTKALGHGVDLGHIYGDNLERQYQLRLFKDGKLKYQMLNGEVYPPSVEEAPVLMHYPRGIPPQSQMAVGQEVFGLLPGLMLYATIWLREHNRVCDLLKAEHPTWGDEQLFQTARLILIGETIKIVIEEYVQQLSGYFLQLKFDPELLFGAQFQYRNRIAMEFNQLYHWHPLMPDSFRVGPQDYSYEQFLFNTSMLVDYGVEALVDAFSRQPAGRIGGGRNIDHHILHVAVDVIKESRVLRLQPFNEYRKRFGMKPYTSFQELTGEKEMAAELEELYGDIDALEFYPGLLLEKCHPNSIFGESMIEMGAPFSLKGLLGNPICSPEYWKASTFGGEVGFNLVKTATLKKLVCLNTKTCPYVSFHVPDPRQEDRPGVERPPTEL
How it was run: (§1)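 Ovine COX-1 and COX-2 tested with a commercial colorimetric COX inhibitor screening kit, run per the manufacturer's protocol. The kit reads the enzyme's peroxidase activity. Compounds screened as percent inhibition at a single 50 µM concentration.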

[2] = target: T2, Prostaglandin G/H synthase 2 (Ovis aries) (UniProt P79208); assay: Inhibition of ovine COX-2 assessed as inhibition of PGH2 production using arachidonic acid as substrate at 50 uM by TMPD oxidation based colorimetric assay; how it was run: as §1
T2 sequence (whole entry): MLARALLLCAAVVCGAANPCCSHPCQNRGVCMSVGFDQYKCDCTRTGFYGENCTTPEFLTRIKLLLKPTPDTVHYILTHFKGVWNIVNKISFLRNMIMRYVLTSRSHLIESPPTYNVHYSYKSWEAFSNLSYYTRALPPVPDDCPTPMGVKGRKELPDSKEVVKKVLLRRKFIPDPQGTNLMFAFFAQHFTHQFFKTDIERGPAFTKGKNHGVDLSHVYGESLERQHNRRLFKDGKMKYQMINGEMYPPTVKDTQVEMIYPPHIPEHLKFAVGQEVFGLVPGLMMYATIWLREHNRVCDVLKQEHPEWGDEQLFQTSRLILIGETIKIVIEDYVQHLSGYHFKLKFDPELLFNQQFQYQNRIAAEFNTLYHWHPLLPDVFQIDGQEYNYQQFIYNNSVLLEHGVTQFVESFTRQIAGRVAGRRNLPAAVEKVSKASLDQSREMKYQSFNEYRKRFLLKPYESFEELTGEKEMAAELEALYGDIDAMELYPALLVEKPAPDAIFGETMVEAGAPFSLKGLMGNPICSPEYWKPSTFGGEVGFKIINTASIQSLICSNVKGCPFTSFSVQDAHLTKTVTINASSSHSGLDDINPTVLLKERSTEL

[3] = target: T3, Prostaglandin G/H synthase 2 (Ovis aries, UniProt P79208); assay: Inhibition of ovine COX-2 assessed as inhibition of PGH2 production using arachidonic acid as substrate by TMPD oxidation based colorimetric assay
T3 sequence (P79208 whole entry): T2 sequence (whole entry)

[4] = tested on: SK-OV-3; assay: Antiproliferative activity against human SKOV3 cells assessed as cell growth inhibition after 48 hrs by MTT assay; assay type: cell-based; details: sk-ov-3, 48 h
How it was run: (§2)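 MTT read-out of growth after 48 h. After the drug incubation, MTT was added at 0.5 mg/mL for 3 h at 37 °C. Supernatant was removed, formazan dissolved in DMSO, and absorbance read.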

[5] = tested on: MCF7; assay: Antiproliferative activity against human MCF7 cells assessed as cell growth inhibition after 48 hrs by MTT assay; assay type: cell-based; details: mcf7, 48 h; how it was run: as §2
[6] = target: T4, Prostaglandin G/H synthase 2 (Homo sapiens, UniProt P35354); assay: Inhibition of LPS-induced COX2 in human whole blood assessed as reduction in […] levels by radioimmunoassay
T4 sequence (P35354 whole entry): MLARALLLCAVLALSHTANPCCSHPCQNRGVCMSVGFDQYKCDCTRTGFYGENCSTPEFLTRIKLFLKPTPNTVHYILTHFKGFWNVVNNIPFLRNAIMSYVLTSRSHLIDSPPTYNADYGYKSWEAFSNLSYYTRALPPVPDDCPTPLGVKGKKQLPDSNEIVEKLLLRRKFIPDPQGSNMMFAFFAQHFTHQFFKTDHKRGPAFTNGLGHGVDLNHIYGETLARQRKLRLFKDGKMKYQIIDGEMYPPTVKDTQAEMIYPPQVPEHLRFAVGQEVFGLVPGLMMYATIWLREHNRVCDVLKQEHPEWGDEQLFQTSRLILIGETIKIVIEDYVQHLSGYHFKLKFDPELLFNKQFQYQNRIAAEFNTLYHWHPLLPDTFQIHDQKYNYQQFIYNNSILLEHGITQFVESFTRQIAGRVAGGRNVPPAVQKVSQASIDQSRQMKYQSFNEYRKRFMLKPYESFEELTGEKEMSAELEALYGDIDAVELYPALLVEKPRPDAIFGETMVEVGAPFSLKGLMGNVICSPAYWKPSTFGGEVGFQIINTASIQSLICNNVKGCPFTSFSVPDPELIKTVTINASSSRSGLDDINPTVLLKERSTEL

| inhibition [1] | inhibition [2] | Compound | other results |
| --- | --- | --- | --- |
| inactive | inactive | Cc1c(-c2ccccc2)nnn1-c1ccc(Cl)cc1 | – |
| inactive | 40% | Cc1c(-c2ccco2)nnn1-c1ccc([N+](=O)[O-])cc1 | – |
| inactive | inactive | COc1ccc(-n2nnc(-c3ccc(SC)cc3)c2C)cc1 | – |
| inactive | inactive | COc1ccc(-n2nnc(-c3ccco3)c2C)cc1 | – |
| 21% | 20% | Cc1c(-c2ccccc2)nnn1-c1ccc(S(C)(=O)=O)cc1 | – |
| – | – | COc1ccc(-c2noc(CC(=O)O)c2-c2ccc(OC)cc2)cc1 [MOFEZOLAC] | IC50 [3]: 440 nM |
| 25% | inactive | COc1ccc(-c2nnn(-c3ccc(OC)cc3)c2C)cc1 | – |
| inactive | inactive | Cc1c(-c2ccccc2)nnn1-c1ccc(F)cc1 | – |
| inactive | inactive | COc1ccc(-c2nnn(-c3ccc(SC)cc3)c2C)cc1 | – |
| inactive | inactive | Cc1c(-c2ccccc2)nnn1-c1ccc([N+](=O)[O-])cc1 | – |
| 100% | inactive | COc1ccc(-n2nnc(-c3ccc(N)cc3)c2C)cc1 | Activity [4]: Non-toxic; Activity [5]: Non-toxic |
| 55% | inactive | COc1ccc(-c2nnn(-c3ccc(S(C)(=O)=O)cc3)c2C)cc1 | – |
| 45% | inactive | COc1ccc(-n2nnc(-c3ccc(Cl)o3)c2C)cc1 | – |
| inactive | 14% | CSc1ccc(-n2nnc(-c3ccccc3)c2C)cc1 | – |
| inactive | 26% | Cc1c(-c2ccccc2)nnn1-c1ccc(O)cc1 | – |
| 20% | inactive | COc1ccc(-n2nnc(-c3ccc([N+](=O)[O-])cc3)c2C)cc1 | – |
| 37% | – | Clc1ccc(-c2noc(CBr)c2-c2ccccc2)o1 | – |
| 56% | inactive | Cc1c(-c2ccccc2)nnn1-c1ccc(N)cc1 | Activity [4]: Non-toxic; Activity [5]: Non-toxic |
| 7% | – | COC(=O)Cc1onc(-c2ccc(Cl)o2)c1-c1ccccc1 | – |
| 11% | – | N#CCc1onc(-c2ccc(Cl)o2)c1-c1ccccc1 | – |
| 89% | – | Cc1onc(-c2ccc(Cl)o2)c1-c1ccccc1 | IC50 [6]: > 100000 nM |
| 26% | 35% | COc1ccc(-n2nnc(-c3ccccc3)c2C)cc1 | – |
| 20% | inactive | COc1ccc(-n2nnc(-c3ccc(S(C)(=O)=O)cc3)c2C)cc1 | – |
| – | 28% | COc1ccc(-n2nc(C(F)(F)F)cc2-c2ccco2)cc1 | – |
